{"source": "ChEMBL document CHEMBL5344459", "about": "“Suppressive Effects of Neuromedin U Receptor 2-Selective Peptide Agonists on Appetite and Prolactin Secretion in Mice” (2024)", "key": {"Mus musculus [1]": {"test_system": "Mus musculus", "assay": "Suppression of restrain stress-induced plasma prolactin level in C57BL/6J mouse at 20 nmol administered intranasally and 50 mins later exposure to restraint stress for 40 mins by ELISA", "format": "functional, organism-based", "details": "route nas, time 90.0 min"}, "Mus musculus [2]": {"test_system": "Mus musculus", "assay": "Suppression of appetite in ddY mouse assessed as body weight at 200 nmol administered intranasally on days 0 to 2 and measured for 3 days relative to day 0", "format": "functional", "details": "route nas, time 3 day", "summary_of_the_method": "(§1)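 Daily i.n. dosing (200 nmol) or saline vehicle on days 0–2 in individually housed mice; body weight (relative to day 0), daily food intake and water intake recorded daily. N = 8, mean ± SD; two-way repeated measures ANOVA with Tukey–Kramer test.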"}, "Mus musculus [3]": {"test_system": "Mus musculus", "assay": "Induction of stress related behaviour in ddY mouse assessed as increase in cumulative grooming time at 200 nmol administered intranasally and measured after 3 hrs by open field test", "format": "functional", "details": "route nas"}, "Mus musculus [4]": {"test_system": "Mus musculus", "assay": "Induction of anxiety-like behaviour in ddY mouse assessed as decrease in inner ratio at 200 nmol administered intranasally and measured after 45 mins by open field test", "format": "functional", "details": "route nas", "summary_of_the_method": "(§2)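 Open field (40 × 40 × 50 cm) with video tracking at 45 min and 24 h after i.n. dosing (200 nmol); total distance, cumulative grooming time, and inner ratio (% time in central 20 × 20 cm zone) scored. N = 8, mean ± SD; two-way repeated measures ANOVA, Tukey–Kramer.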"}, "Mus musculus [5]": {"test_system": "Mus musculus", "assay": "Effect on total distance travelled in ddY mouse at 200 nmol administered intranasally and measured after 45 mins by open field test", "format": "functional", "details": "route nas", "summary_of_the_method": "as §2"}, "Mus musculus [6]": {"test_system": "Mus musculus", "assay": "Suppression of appetite in ddY mouse assessed as decrease in daily food intake at 200 nmol administered intranasally on day 0 to 2 and measured on days 1 to 3", "format": "functional, organism-based", "details": "route nas, time 3.0 day", "summary_of_the_method": "as §1"}, "Mus musculus [7]": {"test_system": "Mus musculus", "assay": "Suppression of restrain stress-induced plasma prolactin level in C57BL/6J mouse assessed as prolactin level at 20 nmol administered intranasally followed by exposure to restraint stress for 40 mins by ELISA (reference value: 2.04 +/-0.95 ng/ml)", "format": "functional", "details": "route nas"}, "Mus musculus [8]": {"test_system": "Mus musculus", "assay": "Suppression of restrain stress-induced plasma prolactin level in C57BL/6J mouse at 200 nmol administered intranasally followed by exposure to restraint stress for 40 mins by ELISA", "format": "functional, organism-based", "details": "route nas"}, "Mus musculus [9]": {"test_system": "Mus musculus", "assay": "Induction of anxiety-like behaviour in ddY mouse assessed as decrease in inner ratio at 200 nmol administered intranasally and measured after 3 hrs by open field test", "format": "functional", "details": "route nas"}, "Mus musculus [10]": {"test_system": "Mus musculus", "assay": "Suppression of appetite in ddY mouse assessed as decrease in food consumption at 200 nmol administered intranasally as single dose on day 0 and measured on day 1", "format": "functional, organism-based", "details": "route nas, time 1.0 day", "summary_of_the_method": "(§3)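 Single i.n. dose (200 nmol) or saline vehicle given on day 0; mice housed individually, with body weight, food and water consumed recorded daily. N = 8 per group, mean ± SD; two-way repeated measures ANOVA followed by Tukey–Kramer test.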"}, "Mus musculus [11]": {"test_system": "Mus musculus", "assay": "Effect on water intake in ddY mouse at 200 nmol administered intranasally as single dose on day 0 and measured for 3 days", "format": "functional", "details": "route nas, time 3.0 day", "summary_of_the_method": "as §3"}, "Mus musculus [12]": {"test_system": "Mus musculus", "assay": "Suppression of plasma prolactin level in C57BL/6J mouse assessed as prolactin level at 20 nmol administered intranasally by ELISA (reference value: 0.45 +/-0.14 ng/ml)", "format": "functional", "details": "route nas"}, "Mus musculus [13]": {"test_system": "Mus musculus", "assay": "Suppression of appetite in ddY mouse assessed as decrease in body weight gain at 200 nmol administered intranasally as single dose on day 0", "format": "functional, organism-based", "details": "route nas", "summary_of_the_method": "as §3"}, "Mus musculus [14]": {"test_system": "Mus musculus", "assay": "Induction of stress related behaviour in ddY mouse assessed as increase in cumulative grooming time at 200 nmol administered intranasally and measured after 45 mins by open field test", "format": "functional", "details": "route nas", "summary_of_the_method": "as §2"}, "Mus musculus [15]": {"test_system": "Mus musculus", "assay": "Effect on total distance travelled in ddY mouse at 200 nmol administered intranasally and measured after 3 hrs by open field test", "format": "functional", "details": "route nas"}, "Mus musculus [16]": {"test_system": "Mus musculus", "assay": "Increase in water intake in ddY mouse at 200 nmol administered intranasally on days 0 to 2 and measured on days 4 to 5", "format": "functional", "details": "route nas, time 4-5 day", "summary_of_the_method": "as §1"}, "Mus musculus [17]": {"test_system": "Mus musculus", "assay": "Induction of stress related behaviour in ddY mouse assessed as increase in cumulative grooming time at 200 nmol administered intranasally and measured after 24 hrs by open field test", "format": "functional", "details": "route nas", "summary_of_the_method": "as §2"}, "Mus musculus [18]": {"test_system": "Mus musculus", "assay": "Induction of anxiety-like behaviour in ddY mouse assessed as decrease in inner ratio at 200 nmol administered intranasally and measured after 24 hrs by open field test", "format": "functional", "details": "route nas", "summary_of_the_method": "as §2"}}, "note": "The source made the active and inactive calls. The calls are words filed in the database; no cut-off is given here. Non-standard residues stand in square brackets, D forms with d. Residues, ends and D or L forms follow the SMILES beside them. *: point of attachment. Propanoyl(3-cHex) = O=C(CCC1CCCCC1)*; Dab = NCC[C@H](N)C(=O)O", "data": [{"smiles": "CC(C)C[C@H](NC(=O)CCC1CCCCC1)C(=O)N[C@@H](CC(C)C)C(=O)N[C@@H](CCN)C(=O)N1CCC[C@H]1C(=O)N[C@@H](CCCNC(=N)N)C(=O)N[C@@H](CC(N)=O)C(N)=O", "note": "({Propanoyl(3-cHex)}-LL[Dab]PRN-NH2)", "values": [{"measurement": "inhibition", "setting": "Mus musculus [1]", "result": "inactive"}, {"measurement": "Activity", "setting": "Mus musculus [2]", "result": "<100", "unit": "%"}, {"measurement": "Activity", "setting": "Mus musculus [3]", "result": "inactive"}, {"measurement": "Activity", "setting": "Mus musculus [4]", "result": "Active"}, {"measurement": "Activity", "setting": "Mus musculus [5]", "result": "inactive"}, {"measurement": "inhibition", "setting": "Mus musculus [6]", "result": "Active"}, {"measurement": "Activity", "setting": "Mus musculus [7]", "result": 0.49, "unit": "ng/mL"}, {"measurement": "inhibition", "setting": "Mus musculus [8]", "result": "Active"}, {"measurement": "Activity", "setting": "Mus musculus [9]", "result": "inactive"}, {"measurement": "inhibition", "setting": "Mus musculus [10]", "result": "Active"}, {"measurement": "Activity", "setting": "Mus musculus [11]", "result": "inactive"}, {"measurement": "Activity", "setting": "Mus musculus [12]", "result": "<0.15", "unit": "ng/mL"}, {"measurement": "inhibition", "setting": "Mus musculus [13]", "result": "Active"}, {"measurement": "Activity", "setting": "Mus musculus [14]", "result": "Active"}, {"measurement": "Activity", "setting": "Mus musculus [15]", "result": "inactive"}, {"measurement": "Activity", "setting": "Mus musculus [16]", "result": "Active"}, {"measurement": "Activity", "setting": "Mus musculus [17]", "result": "inactive"}, {"measurement": "Activity", "setting": "Mus musculus [18]", "result": "inactive"}]}]}
